Test results as given in ChEMBL document CHEMBL4265926, “Synthesis and antibacterial activity evaluation of novel biaryloxazolidinone analogues containing a hydrazone moiety as promising antibacterial agents” (Eur J Med Chem, 2018).
≈ marks a conversion by molar mass, not a printed value.

Experiments:
Staphylococcus aureus [1] = test: Antibacterial activity against Staphylococcus aureus ATCC 29213 by broth liquid microdilution method; format: functional
In short: (§1)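 Isolates were identified on an automated MicroScan WalkAway 96 system. Susceptibility was tested by broth microdilution following CLSI guidelines. MIC was taken as the lowest concentration giving complete inhibition of bacterial growth. S. aureus ATCC 29213 served as the control strain.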

Staphylococcus aureus [2] = test: Antibacterial activity against methicillin-resistant Staphylococcus aureus by broth liquid microdilution method; format: functional; in short: as §1
Staphylococcus aureus [3] = test: Antibacterial activity against methicillin-sensitive Staphylococcus aureus by broth liquid microdilution method; format: functional; in short: as §1
Enterococcus faecalis [4] = test: Antibacterial activity against linezolid-resistant Enterococcus faecalis by broth liquid microdilution method; format: functional; in short: as §1
Enterococcus faecium [5] = test: Antibacterial activity against vancomycin-resistant Enterococcus faecium by broth liquid microdilution method; format: functional; in short: as §1
Staphylococcus aureus [6] = test: Antibacterial activity against methicillin-resistant Staphylococcus aureus clinical isolates by broth liquid microdilution method; format: functional; in short: as §1
Staphylococcus aureus [7] = test: Antibacterial activity against methicillin-sensitive Staphylococcus aureus clinical isolates by broth liquid microdilution method; format: functional; in short: as §1
Enterococcus faecium [8] = test: Antibacterial activity against vancomycin-resistant Enterococcus faecium clinical isolates by broth liquid microdilution method; format: functional; in short: as §1
Enterococcus faecalis [9] = test: Antibacterial activity against linezolid-resistant Enterococcus faecalis clinical isolates by broth liquid microdilution method; format: functional; in short: as §1
[10] = biological target: T1, MAO-A (amine oxidase [flavin-containing] A) (Homo sapiens, UniProt P21397); test: Inhibition of recombinant human MAOA expressed in baculovirus infected Sf9 insect cells at 30 uM using luciferin derived substrate pretreated for 15 mins followed by substrate addition and measured after 60 mins by luminescence assay relative to control; details: probe luciferin derived substrate
T1 sequence (P21397 whole entry): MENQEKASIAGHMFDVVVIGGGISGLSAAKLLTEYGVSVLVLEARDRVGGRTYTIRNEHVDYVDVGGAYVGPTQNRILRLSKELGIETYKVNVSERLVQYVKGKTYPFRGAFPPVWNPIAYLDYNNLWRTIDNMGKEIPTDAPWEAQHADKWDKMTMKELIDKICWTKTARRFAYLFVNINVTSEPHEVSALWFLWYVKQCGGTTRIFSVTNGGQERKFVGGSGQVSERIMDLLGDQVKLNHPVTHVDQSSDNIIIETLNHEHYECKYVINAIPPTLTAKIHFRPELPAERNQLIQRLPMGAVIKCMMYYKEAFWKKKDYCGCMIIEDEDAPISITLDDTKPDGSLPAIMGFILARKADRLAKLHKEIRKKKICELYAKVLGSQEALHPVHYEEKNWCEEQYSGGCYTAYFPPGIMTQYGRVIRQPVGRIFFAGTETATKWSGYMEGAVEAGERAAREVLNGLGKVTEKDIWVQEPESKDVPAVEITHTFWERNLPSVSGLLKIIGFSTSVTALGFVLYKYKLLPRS
In short: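 Human recombinant MAO-A with MAO-Glo luminescent kit. Compounds in DMSO (final 1% DMSO) preincubated with enzyme 15 min at room temperature, then luciferin derivative substrate added and reacted 60 min at room temperature. Luciferase detection reagent added for 20 min before luminescence read. Buffer replacing enzyme served as 100% inhibition control and DMSO as no-inhibition control; percent inhibition calculated against both.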

Staphylococcus aureus [11] = test: Potency index, ratio of linezolid MIC to test compound MIC for Staphylococcus aureus ATCC 29213; format: functional
In short: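 MIC by broth microdilution per CLSI guidelines, taken as the lowest concentration giving complete growth inhibition; isolates identified on MicroScan WalkAway 96; S. aureus ATCC29213 used as control strain. Index expressed as linezolid MIC divided by test compound MIC.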

Staphylococcus aureus [12] = test: Potency index, ratio of linezolid MIC to test compound MIC for methicillin-sensitive Staphylococcus aureus; format: functional
HepG2 = test: Cytotoxicity against human HepG2 cells after 48 hrs by MTT assay; format: cell-based; details: HepG2, 48 h
In short: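 HepG2 cells grown in RPMI1640 with 10% FBS; about 4×10⁴ cells per well seeded in MEM, incubated 24 h at 37 ℃ in 5% CO₂, then exposed to compounds at indicated final concentrations for 48 h. MTT added (final 0.5 mg/mL) for 4 h at 37 ℃, formazan dissolved in DMSO, absorbance read at 492 nm. Triplicate runs; IC50 as mean ± SD.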

[13] = Half life in human liver microsomes at 1.5 uM in presence of NADPH by LC-MS analysis; format: ADME, microsome
In short: (§2)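 Human liver microsomes with 1.5 µM compound in a 0.75 mg/mL microsome mix were pre-warmed at 37 °C for 5 min. Reaction started with NADPH (6 mM stock). Samples were quenched with acetonitrile plus internal standard at 0, 5, 15, 30 and 45 min, then read by LC/MS, in duplicate. T1/2 = ln(2)/k from the log-linear slope; Clint derived from T1/2; % remaining read at 45 min.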

[14] = Intrinsic clearance in human liver microsomes at 1.5 uM pretreated for 5 mins followed by NADPH addition measured after 5 to 45 mins by LC-MS analysis; format: ADME, microsome; details: read-out: CLH; in short: as §2
[15] = Stability in human liver microsomes assessed as parent compound remaining at 1.5 uM pretreated for 5 mins followed by NADPH addition measured after 45 mins by LC-MS analysis; format: ADME, microsome; details: read-out: Stability; in short: as §2

SMILES	MIC (Staphylococcus aureus [1]) [µg/mL]	MIC (Staphylococcus aureus [2]) [µg/mL]	MIC (Staphylococcus aureus [3]) [µg/mL]	MIC (Enterococcus faecalis [4]) [µg/mL]	MIC (Enterococcus faecium [5]) [µg/mL]	MIC50 (Staphylococcus aureus [6]) [µg/mL]	MIC90 (Staphylococcus aureus [6]) [µg/mL]	MIC (Staphylococcus aureus [7]) [µg/mL]	MIC50 (Staphylococcus aureus [7]) [µg/mL]	MIC90 (Staphylococcus aureus [7]) [µg/mL]	MIC (Enterococcus faecium [8]) [µg/mL]	MIC50 (Enterococcus faecium [8]) [µg/mL]	MIC90 (Enterococcus faecium [8]) [µg/mL]	MIC (Enterococcus faecalis [9]) [µg/mL]	MIC50 (Enterococcus faecalis [9]) [µg/mL]	MIC90 (Enterococcus faecalis [9]) [µg/mL]	inhibition at 1 h, 30 µM [10] [%]	Ratio (Staphylococcus aureus [11])	Ratio (Staphylococcus aureus [12])	further results
CC(=O)NC[C@H]1CN(c2ccc(-c3ccc(/C=N/N4CCN(C(=O)c5ccc(F)cc5)CC4)cc3)c(F)c2)C(=O)O1	0.125 (≈ 0.223 µM)	0.125 (≈ 0.223 µM)	0.125 (≈ 0.223 µM)	0.125 (≈ 0.223 µM)	0.125 (≈ 0.223 µM)	0.125 (≈ 0.223 µM)	0.25 (≈ 0.445 µM)	0.0625 to 0.25 (≈ 0.111 to 0.445 µM)	0.25 (≈ 0.445 µM)	0.25 (≈ 0.445 µM)	0.0625 to 0.5 (≈ 0.111 to 0.89 µM)	0.25 (≈ 0.445 µM)	0.5 (≈ 0.89 µM)	0.0625 to 0.25 (≈ 0.111 to 0.445 µM)	0.25 (≈ 0.445 µM)	0.25 (≈ 0.445 µM)	89			
CC(=O)NC[C@H]1CN(c2ccc(-c3ccc(/C=N/N4CCSCC4)cc3)c(F)c2)C(=O)O1	0.0675 (≈ 0.148 µM)	0.0675 (≈ 0.148 µM)	0.0675 (≈ 0.148 µM)	0.0675 (≈ 0.148 µM)	0.0675 (≈ 0.148 µM)	0.125 (≈ 0.274 µM)	0.25 (≈ 0.548 µM)	0.0625 to 0.25 (≈ 0.137 to 0.548 µM)	0.125 (≈ 0.274 µM)	0.25 (≈ 0.548 µM)	0.0625 to 0.5 (≈ 0.137 to 1.1 µM)	0.15 (≈ 0.329 µM)	0.5 (≈ 1.1 µM)	0.0625 to 0.25 (≈ 0.137 to 0.548 µM)	0.125 (≈ 0.274 µM)	0.5 (≈ 1.1 µM)	81	15 - 30	15 - 30	
CC(=O)NC[C@H]1CN(c2ccc(-c3ccc(/C=N/N4CCNCC4)cc3)c(F)c2)C(=O)O1	0.0675 (≈ 0.154 µM)	0.0675 (≈ 0.154 µM)	0.0675 (≈ 0.154 µM)	0.25 (≈ 0.569 µM)	0.25 (≈ 0.569 µM)	0.125 (≈ 0.284 µM)	0.25 (≈ 0.569 µM)	0.0625 to 0.25 (≈ 0.142 to 0.569 µM)	0.125 (≈ 0.284 µM)	0.25 (≈ 0.569 µM)	0.0625 to 0.5 (≈ 0.142 to 1.14 µM)	0.25 (≈ 0.569 µM)	0.5 (≈ 1.14 µM)	0.0625 to 0.25 (≈ 0.142 to 0.569 µM)	0.25 (≈ 0.569 µM)	0.25 (≈ 0.569 µM)	84			
CC(=O)NC[C@H]1CN(c2ccc(-c3ccc(/C=N/N4CCN(C)CC4)cc3)c(F)c2)C(=O)O1	0.0675 (≈ 0.149 µM)	0.0675 (≈ 0.149 µM)	0.0675 (≈ 0.149 µM)	0.0675 (≈ 0.149 µM)	0.0675 (≈ 0.149 µM)	0.0625 (≈ 0.138 µM)	0.125 (≈ 0.276 µM)	0.0625 to 0.25 (≈ 0.138 to 0.551 µM)	0.0625 (≈ 0.138 µM)	0.125 (≈ 0.276 µM)	0.0625 to 0.5 (≈ 0.138 to 1.1 µM)	0.25 (≈ 0.551 µM)	0.5 (≈ 1.1 µM)	0.0625 to 0.25 (≈ 0.138 to 0.551 µM)	0.125 (≈ 0.276 µM)	0.125 (≈ 0.276 µM)	71	15 - 30	15 - 30	IC50 (HepG2): 820 nM; half-life at 1.5 µM [13]: 1.21 h; CLint scaled at 1.5 µM [14]: 23.9 mL/min/kg; remaining at 0.75 h, 1.5 µM [15]: 64.7%
